Test results as given in ChEMBL document CHEMBL4513216, “Probing the Open Global Health Chemical Diversity Library for Multistage-Active Starting Points for Next-Generation Antimalarials” (ACS Infect Dis, 2020).

assay: Toxicity liver stage against HepG2, at 10uM; type: cell-based; design: test concentration 10 uM, cell line HepG2-A16-CD81EGFP; details: human, HepG2-A16-CD81EGFP cells; read-out: INHIBITION
How it was run: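 Uninfected HepG2-A16-CD81EGFP cells, 3 × 10^3 per well, 1536-well, plated on prespotted compound at 10 μM final, parasite-free screening media added to match infected plates; puromycin 10 μM positive, DMSO 0.5% negative; run in parallel with 48 h PbLuc assay at 37 °C, 5% CO2; viability by CellTiter-Glo luminescence, normalized to controls.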

Row | Structure (SMILES) | cytotoxicity at 10 µM
1 | Cc1cccc(O[C@H]2COCCN(C3CCOCC3)C2)n1 | 9.09%
2 | CCN(CC)C1(Cc2cc(CC(C)C)on2)COC1 | 2.23%
3 | CO[C@H]1COCCN(C(=O)c2ccc(C#N)cc2)C1 | 4.94%
4 | CC(=O)c1ccc(N2CCN(C(=O)c3cnn4c3OCCC4)CC2)cc1 | 8.44%
5 | CCOC1CC2(CCN(C(=O)COC)CC2)c2cc(C)ccc21 (centres undefined) | -142%
6 | CC(=O)N1Cc2nccn2CC(CNC(=O)c2ccnnc2)C1 (centres undefined) | -138%
7 | COC[C@]12COC[C@H]1CN(Cc1cccnc1OC)C2 | -9.83%
8 | CCS(=O)(=O)Nc1ccc2oc(C)c(C(=O)OC)c2c1 | 5.87%
9 | CCN1CCN(C(=O)Cn2ncc3c2c(C)nn3C(C)C)CC1 | 6.5%
10 | CCn1nc(C)c2nnn(CC(=O)Nc3cccc(F)c3)c(=O)c21 | 8.44%
11 | O=C(CCn1ccnc1)N1CCC(c2nnc(-c3ccccn3)o2)CC1 | 3.29%
12 | O=S(=O)(N1CCOCC1)N1CCCC(c2ccccn2)C1 (centres undefined) | 2.23%
13 | COCC(=O)N1CCCC(C(=O)c2cnn(-c3ccc(F)cc3)c2N)C1 (centres undefined) | 9.71%
14 | O[C@H]1CN(Cc2cc3ccccc3o2)CC[C@@]12CCCO2 | -21.9%
15 | Cc1cc(C)nc(C2CCN(C(=O)c3cncnc3C)C2)n1 (centres undefined) | 5.16%
16 | Cc1ccc2c(c1)C(=O)NCC1(CCN(C(=O)c3scnc3C)CC1)O2 | -17.3%
17 | CC(C)N1CCC(Cc2cncc(-c3ccccc3C(=O)O)n2)C1 (centres undefined) | -10%
18 | CC(=O)N1CCCCC1c1nc(C)cc(-c2ccccc2C(=O)O)n1 (centres undefined) | -12.8%
19 | Cc1nc(C2CCN(C(=O)c3ccnn3C)CC2)c2sccn12 | -10.7%
20 | Cc1cccnc1CN1CCC2(CC(Nc3ccncn3)C2)C1 (centres undefined) | -6.36%
21 | CN(c1ccncn1)C1CC2(CCN(C(=O)c3cccn3C)C2)C1 (centres undefined) | -8.05%
22 | CC(C)N1CCC(c2cc(C(F)(F)F)n3ccnc3n2)CC1 | -16.2%

Row | Structure (SMILES) | cytotoxicity at 10 µM
23 | C[C@]1(O)CN(Cc2ccc(C(=O)O)cc2)CC[C@@H]1Oc1cccc(F)c1 | -6.66%
24 | CC(C)NC(=O)CN(C)C(=O)c1c(Cl)c2ccccc2n1C | 5.26%
25 | COCCNC(=O)c1ccc(NCc2csc(C)n2)cc1Cl | 6.81%
26 | COC(=O)C1CN(Cc2ccn(-c3ccc(F)cc3)n2)C[C@@H](C)O1 (some centres undefined) | -4.52%
27 | Cc1ccc(N2CCCC(N(C)Cc3cc(C)on3)C2)nn1 (centres undefined) | 17.5%
28 | CCCNC(=O)Cn1cc(C#N)c(=O)c2cc(Br)ccc21 | -0.842%
29 | Cc1n[nH]c(C2CN(C(=O)c3ccoc3C)CCO2)n1 (centres undefined) | -22.4%
30 | COc1c(C2CCCN2C(=O)c2ccoc2)c(C)nn1C (centres undefined) | 4%
31 | CC(C)c1nnc(CNc2ccc(SC(F)(F)F)cc2)o1 | 11.5%
32 | Cc1cccc(C)c1CNC1(CCO)CCOCC1 | 1.93%
33 | CCC(CC)(CC(=O)OC)NC(=O)Nc1nnc(-c2ccccn2)s1 | -8.68%
34 | CC(C)Oc1cccc(CNC(=O)N2CCC(N3CC=CC3)C2)c1 (centres undefined) | 0.477%
35 | Fc1ccc(-c2ccc(CNC3CCc4ncnn4C3)o2)cc1 (centres undefined) | -7.62%
36 | CCCS(=O)(=O)CC(=O)N1CCN(CC2CC2)c2ccccc21 | -7.44%
37 | CSCCC(NC(=O)c1ccccc1)C(=O)N(C)Cc1ccsc1 (centres undefined) | 7.17%
38 | CC(NC(=O)C1CC1)C(=O)N(C)Cc1ccsc1 (centres undefined) | 3.64%
39 | O=C(CCc1ccsc1)N1CCC(C(=O)O)(c2ccccc2)CC1 | 12.4%
40 | Cc1cccc(NS(=O)(=O)c2ccc(C#N)nc2)c1C#N | 0.0489%
41 | Cc1cccc(C(C)(C)CNC(=O)CN(C)S(=O)(=O)c2cccnc2)c1 | 7.41%
42 | CN(C)c1cccc(CNC(=O)Nc2cc(C#N)ccc2Cl)n1 | 21.6%
43 | Cc1ccc2cccc(S(=O)(=O)N(C)CC3CCN(C)C3)c2n1 (centres undefined) | 1.5%
44 | O=C(c1cnc2[nH]c(=O)[nH]c(=O)c2c1)N1CCCC1C1CCCC1 (centres undefined) | 6.22%

Row | Structure (SMILES) | cytotoxicity at 10 µM
45 | CC(NC1(CNC(=O)C(C)(C)C#N)CCOCC1)c1ccccc1 (centres undefined) | 7.35%
46 | COC(=O)CCN1CCCC1c1cccc2c1OCCO2 (centres undefined) | 17.7%
47 | Cc1cc(C)n(CCCNC(=O)[C@@H](C)NC(=O)OC(C)(C)C)n1 | -8%
48 | Cc1nc(C)c(C(=O)N2CCCC2c2nnc3n2CCCCC3)s1 (centres undefined) | -2.62%
49 | Cn1ccnc1CC1CCCN(C(=O)Nc2cccn(C)c2=O)C1 (centres undefined) | -4.79%
50 | CC(=O)NCC(=O)N1C[C@@H](C)[C@@]2(CCN(c3ccsc3)C2=O)C1 | -74.7%
51 | OCCNc1nccc(-c2c[nH]nc2-c2cccnc2)n1 | -8.22%
52 | COc1ccc(OC)c(-n2cnnc2C)c1 | 1.24%
53 | Cc1cccc(-n2cc(CNc3ncnc4c3CCNCC4)cn2)c1 | 3.96%
54 | CSCC[C@@H](CO)n1ccnc1-c1ccc(C)o1 | 7.02%
55 | COC[C@@]12CC[C@@H](N3CCOCC3)C[C@H]1CCN(c1nc(CO)cs1)C2 | -3.61%
56 | COc1ccc(CN2CCn3cncc3C2)cc1Cn1cncn1 | 7.55%
57 | O=C(c1cccc(Cl)c1)C1CCCN(c2nnc(C3CCC3)o2)C1 (centres undefined) | 0.409%
58 | Cc1ncsc1CN1CCN(C)C2(CCC(=O)N(CCO)CC2)C1 (centres undefined) | -9.8%
59 | CCC[C@@H]1CN(C(=O)c2c(F)ccc(C)c2Cl)C[C@H]1C(=O)O | -4.39%
60 | O=C(c1cnc(O)cc1O)N1CCCC(CCc2ccccc2F)C1 (centres undefined) | -2.24%
61 | CNCCN1C(=O)CC[C@H]2CN(c3cnc4ccccc4n3)CC[C@H]21 | -1.62%
62 | O=C(c1cc(Cn2ccc3ccccc32)[nH]n1)N1CCOCC1 | -1.01%
63 | CC(C)=CCN1CCN(Cc2nc3ccccc3[nH]2)[C@H]2CS(=O)(=O)C[C@H]21 | -132%
64 | COC(=O)N1CCCCC1C(=O)N1CCCN(c2ccnc(C)c2)CC1 (centres undefined) | -3.76%
65 | CCOCCn1nc(C)cc1C(=O)N1CC[C@@](O)(COC)C(C)(C)C1 | -1.66%
66 | CN(CCCC1CCCO1)S(=O)(=O)NCc1ccccc1 (centres undefined) | 2.2%

Row | Structure (SMILES) | cytotoxicity at 10 µM
67 | CCN(CC1CCCN(CCc2cccc(OC)c2)C1)C(=O)CN(C)C (centres undefined) | 9.05%
68 | CSc1nccc(NCc2cc3n(n2)CCCN(C(=O)C2CCC2)C3)n1 | -118%
69 | Cc1ccc(C(=O)O)cc1-c1cccc2c1CCNC2 | 7.56%
70 | Cc1cc(N2CCC3(CCCN(CCO)C3=O)C2)nc2cc(Cl)ccc12 (centres undefined) | 3.72%
71 | COCc1noc(CN2CCC3(CC2)[C@H](O)C[C@@H]3OC)n1 | 0.0851%
72 | CCc1nc(NC2CCCN(C(=O)C3CC3)C2)c2cnn(C)c2n1 (centres undefined) | -1.05%
73 | Cc1cc(C)n(CC(C)NC2CCN(Cc3cccnc3)CC2)n1 (centres undefined) | 2.45%
74 | O=C(O)c1cccc(CC2CCN(c3ncccn3)CC2)c1 | -134%
75 | Cc1nnc(CN(C)Cc2ccc(C(=O)Nc3sccc3C#N)cc2)o1 | -6.88%
76 | Cc1cc(NCCNc2ncccc2C)n2nc(C)cc2n1 | 2.41%
77 | CS(=O)(=O)N(Cc1ccon1)c1ccc(F)cc1 | 2.24%
78 | CC(C)Nc1cc(N2CCC(n3cc(C4CCCC4)nn3)CC2)ncn1 | 7.81%
79 | O=C(c1cnc2ccccc2c1)N1CCCC(O)(CN2CCCC2)C1 (centres undefined) | 9.27%
80 | CNC(=O)c1noc(Cn2ncc3ccccc3c2=O)n1 | -5.35%
81 | CC(C)NS(=O)(=O)c1cc(C(=O)O)cc(-c2ccc(CN(C)C)cc2)c1 | 13.3%
82 | CCSc1ncc(Cl)c(C(=O)NC(CCSC)C(=O)O)n1 (centres undefined) | -8.91%
83 | CCC(NC(=O)c1nn(C)cc1C(=O)O)c1ccccc1 (centres undefined) | -7.41%
84 | Cc1nnc(NCc2ccccc2S(=O)(=O)N(C)C)c(C#N)c1C | -8.51%
85 | Cc1cnn(CC2CCCN2C(=O)c2ccc(-n3cccn3)nc2)c1 (centres undefined) | -15.7%
86 | O=C(NCc1cc[nH]n1)NCC(c1ccccc1)N1CCOCC1 (centres undefined) | -3.39%
87 | Cc1cccc(OCCCNC(=O)NC(C)c2nncn2C)c1 (centres undefined) | -7.5%
88 | Cc1cc(NC(=O)CN(C)C2CCCN(c3cccnn3)C2)n(C)n1 (centres undefined) | -12.4%

Row | Structure (SMILES) | cytotoxicity at 10 µM
89 | CN1CCC(NC(=O)NCCNc2ccccn2)CC1 | -1.72%
90 | COc1ccc(CNCC2CCN(CC(C)O)CC2)c2ccccc12 (centres undefined) | -11.5%
91 | CCc1ccc(C(=O)N2CCN(CC(C)O)CC2)o1 (centres undefined) | -8.18%
92 | COc1cccc2cc(CNC(C)(C)C(=O)N3CCC(O)CC3)oc12 | -12.2%
93 | Cc1cc(C2CCCN(CCCS(=O)(=O)c3ccccc3)C2)n[nH]1 (centres undefined) | -7.64%
94 | Cn1cnnc1C1CCCN(C(=O)c2cc(Cl)c3c(c2)OCO3)C1 (centres undefined) | -1.08%
95 | Cc1cc(CN(C)C(=O)c2ccc(C(F)(F)F)nc2)no1 | 2.05%
96 | Cc1cc(C)c(CNC(=O)N2CCCC2c2cccn2C)c(=O)[nH]1 (centres undefined) | -2.82%
97 | Cc1nc2ccccc2nc1CN1CCCC1c1c(C)nn(C)c1C (centres undefined) | -1.78%
98 | Cc1cccnc1[C@]1(O)CC[C@H]2CN(Cc3cccc(Cl)c3Cl)C[C@H]21 | -5.86%
99 | c1csc(CN2CCCn3nnc(COCC4CC4)c3C2)n1 | -101%
100 | O=C(N1CCOCC1)N1CCc2ncc(CN3CCCCC3)n2CC1 | -87.7%
101 | Cc1cc(F)ccc1C(=O)N1C[C@@H]2COC[C@]2(CN(C)C)C1 | -142%
102 | NCCCNS(=O)(=O)Cc1ccc(Br)cc1 | -0.447%
103 | Cc1occc1C(=O)N1C[C@@H]2OCCN(C(C)C)[C@@H]2C1 | -73.4%
104 | CN(C)C[C@@H]1CCC[C@@H]2CN(c3ncccn3)C[C@@H]21 | 5.85%
105 | O=C(c1cscn1)N1CCC2(CN(Cc3nccs3)C2)C1 | -72.6%
106 | O=C1[C@H]2CN(Cc3ccncc3)C[C@H]2CN1c1ccsc1 | -81.1%
107 | Cc1nc(CN2C[C@@H]3CN(C(=O)c4cccn4C)C[C@@H]3C2)cs1 | 0.346%
108 | Cc1ccc(CN2C[C@@H]3C[C@H](C(=O)NCC4CC4)N(C)[C@@H]3C2)o1 | -3.63%
109 | CSc1nc(N)c2c(n1)N=C1COC(=O)C1C2c1cccc(Cl)c1 (centres undefined) | 37.5%
